Many of the other results were omitted from the sample, so hits are more common in it than they were.
A1 apoptosis 2 = A1 inhibition read as caspase activation. MEF A1-2A-BIM cells, caspase-Glo luminescence, 3 h; percent of clofoctol response, DMSO zero. caspase activation, % (concentration not given with the values). 24,000 tested, under 10 active. AID 2465; in the data active = caspase activation above about 5.9%
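Evaluation: Caspase-3/7 activity from luminescence increase | Assay system: A1-2A-BIM mouse embryonic fibroblasts | Quantity: 2500 MEF cells/well | Medium: RPMI-1640 plus 10% FBS | Detection: Caspase-Glo 3/7 luminescence, 1 h at room temperature | Dosing: 50 nL compound per well, pinned | Timing: Cells settled overnight, compound exposure 3 h at 37 °C, 5% CO2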
T cruzi intra = intracellular Trypanosoma cruzi inhibition; hit rate 4.9% among 22,000; activity score (inhibition), % at 5.01 µM; intracellular Trypanosoma cruzi in host cells, plate reader; in the data active = activity score above about 55%;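 note: parasites and compound incubated about four days before reading; 0% = median of neutral control wells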
INS-1E rescue = INS-1E beta cell protection from cytokine death; INS-1E cytokine-induced death, ATP luminescence, 48 h; normalised: neutral wells 0, positive control 100; AID 488910; hit rate 0.1% among 20,000; protection from cytokine-induced ATP loss, % at 10 µM;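 active = mean replicate protection from cytokine-induced ATP loss at least 50% and at least 75% of replicates each reaching 50%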
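assay system = INS-1E rat insulinoma cells | amount = 8000 cells per well | medium = phenol-red-free RPMI with 5% fetal bovine serum | doses = one compound concentration, pin transfer | timing = 48 h cytokine plus compound treatment, 10 min reagent incubation | also added = IL-1β, TNF-α and IFN-γ cytokine mix | signal = CellTiter-Glo luminescence measuring cellular ATP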
Numbers without * were called inactive; . = no result shown.

SMILES	A1 apoptosis 2	T cruzi intra	INS-1E rescue
C[C@@H]1CN([C@H](C)CO)C(=O)c2cccc(NC(=O)Nc3ccc(F)cc3)c2O[C@@H]1CN(C)C(=O)Nc1ccccc1	.	12.8	2.7
C[C@H]1CN([C@@H](C)CO)C(=O)Cc2cc(NC(=O)Nc3cccc4ccccc34)ccc2O[C@H]1CN(C)Cc1ccc(Cl)c(Cl)c1	.	35.0	-11.4
COc1ccc(CN(C)C[C@@H]2Oc3ccc(NC(=O)NC4CCCCC4)cc3CC(=O)N([C@@H](C)CO)C[C@@H]2C)cc1	.	5.1	2.8
C[C@@H]1CN([C@@H](C)CO)C(=O)c2cc(NS(=O)(=O)c3ccc(Cl)cc3)ccc2O[C@@H]1CN(C)Cc1ccc(C(F)(F)F)cc1	-1.2	83.6*	-31.0
C[C@H]1CN([C@@H](C)CO)C(=O)Cc2cc(NC(=O)Cc3ccccc3)ccc2O[C@H]1CN(C)Cc1ccc(-c2ccccc2)cc1	1.0	47.3	-14.7
C[C@H]1CN([C@@H](C)CO)C(=O)Cc2cc(NC(=O)Nc3ccc4c(c3)OCO4)ccc2O[C@H]1CN(C)Cc1ccccc1	.	4.9	-5.6
C[C@@H]1CCCCO[C@H](CN(C)Cc2ccc(C(=O)Nc3ccccc3N)cc2)[C@@H](C)CN([C@H](C)CO)C(=O)c2cc(NS(=O)(=O)c3ccccc3)ccc2O1	-1.3	.	.
C[C@@H]1CN([C@@H](C)CO)C(=O)c2cccc(NS(=O)(=O)c3ccc(Cl)cc3)c2O[C@@H]1CN(C)Cc1ccc(Oc2ccccc2)cc1	0.1	66.5*	-87.3
C[C@H](CO)N1C[C@H](C)[C@@H](CN(C)Cc2ccc(C(=O)Nc3ccccc3N)cc2)Oc2ccc(NS(=O)(=O)c3ccccc3)cc2CC1=O	0.5	.	.
C[C@@H]1CN([C@H](C)CO)C(=O)c2cccc(NC(=O)c3nc4ccccc4s3)c2O[C@H]1CN(C)Cc1ccc2c(c1)OCO2	-1.7	48.4	-26.9
COC(=O)CCCCCCC(=O)N/N=C/c1ccc(-c2ccccc2)cc1	-0.9	7.5	24.8
C[C@@H]1CN([C@@H](C)CO)C(=O)Cc2cc(NC(=O)C3CC3)ccc2O[C@@H]1CN(C)Cc1ccc(C(=O)Nc2ccccc2N)cc1	.	58.3*	-7.9
C[C@@H]1CN([C@@H](C)CO)C(=O)CCCn2nncc2CO[C@@H]1CN(C)Cc1ccc(Cl)c(Cl)c1	.	25.6	.
C[C@H](CO)N1C[C@H](C)[C@@H](CN(C)Cc2ccc(Oc3ccccc3)cc2)Oc2ccc(NC(=O)Nc3ccc(F)cc3)cc2CC1=O	-0.4	.	.
C[C@H](CO)N1C[C@H](C)[C@@H](CN(C)Cc2ccc(C(F)(F)F)cc2)Oc2ccc(NS(=O)(=O)c3ccc(F)cc3)cc2C1=O	.	60.9*	.
C[C@H]1CN([C@@H](C)CO)C(=O)c2cccc(NC(=O)C3CCCCC3)c2O[C@H]1CN(C)S(=O)(=O)c1cn(C)cn1	.	48.1	6.4
C[C@H](CO)N1C[C@H](C)[C@@H](CN(C)Cc2ccc(Oc3ccccc3)cc2)Oc2ccc(NC(=O)Cc3cn(C)c4ccccc34)cc2CC1=O	-1.1	.	.
C[C@@H]1CN([C@@H](C)CO)C(=O)c2cccc(NC(=O)c3ccncc3)c2O[C@H]1CN(C)Cc1ccc(Oc2ccccc2)cc1	0.3	80.4*	-6.6
C[C@@H]1CN([C@@H](C)CO)C(=O)c2cccc(NC(=O)C3CC3)c2O[C@H]1CN(C)Cc1ccccc1	-1.0	-23.7	0.3
Cc1ccc(S(=O)(=O)Nc2ccc3c(c2)C(=O)N([C@@H](C)CO)C[C@@H](C)[C@H](CN(C)C(=O)Nc2ccc(C(F)(F)F)cc2)OCCCC[C@@H](C)O3)cc1	0.2	.	.
Cc1cc(C(=O)Nc2cccc3c2O[C@@H](CN(C)C(=O)Nc2ccc(F)cc2)[C@H](C)CN([C@H](C)CO)C3=O)n(C)n1	0.7	-36.4	13.0
C[C@@H]1CN([C@H](C)CO)C(=O)Cc2cc(NC(=O)Nc3cccc4ccccc34)ccc2O[C@@H]1CN(C)CC1CCCCC1	-1.3	50.3	0.0
C[C@H](CO)N1C[C@H](C)[C@H](CN(C)S(=O)(=O)c2ccc(Cl)cc2)Oc2ccc(NC(=O)Cc3cn(C)c4ccccc34)cc2C1=O	-0.7	50.0	-8.5
C[C@@H]1CN([C@@H](C)CO)C(=O)c2cccc(NC(=O)C3CCCCC3)c2O[C@H]1CN(C)Cc1ccc(C(F)(F)F)cc1	-0.7	75.5*	-26.8
CC(C)NC(=O)N(C)C[C@H]1Oc2ccc(NC(=O)Nc3cccc4ccccc34)cc2C(=O)N([C@H](C)CO)C[C@H]1C	.	1.2	12.7
SMILES	A1 apoptosis 2	T cruzi intra	INS-1E rescue
C[C@H]1CN([C@@H](C)CO)C(=O)Cc2cc(NC(=O)Nc3ccc4c(c3)OCO4)ccc2O[C@@H]1CN(C)Cc1ccccc1	.	5.3	2.6
CCO[C@H]1OC(C(=O)N2CCOCC2)=C[C@@H](C)[C@@H]1CCCO	0.5	.	.
C[C@H](CO)N1C[C@H](C)[C@H](CN(C)S(=O)(=O)c2cn(C)cn2)Oc2ncc(-c3cc4ccccc4o3)cc2C1=O	-0.5	13.3	.
C[C@H]1CN([C@@H](C)CO)C(=O)c2cc(NC(=O)Nc3cccc4ccccc34)ccc2O[C@@H]1CN(C)Cc1ccc(Cl)c(Cl)c1	0.2	65.1*	-34.5
C[C@H](CO)N1C[C@H](C)[C@@H](CN(C)Cc2ccccc2)Oc2ccc(NC(=O)Nc3ccc4c(c3)OCO4)cc2CC1=O	-0.6	.	.
C[C@H]1CN([C@@H](C)CO)C(=O)Cc2cc(NC(=O)Nc3ccccc3)ccc2O[C@H]1CN(C)Cc1ccc2c(c1)OCO2	.	2.1	2.9
Cc1ccc(S(=O)(=O)Nc2ccc3c(c2)C(=O)N([C@H](C)CO)C[C@H](C)[C@H](CN(C)Cc2ccc(C(F)(F)F)cc2)OCCCC[C@@H](C)O3)cc1	.	66.2*	-35.9
Cc1noc(C)c1S(=O)(=O)N(C)C[C@H]1Oc2ccc(NC(=O)Nc3ccc(C(F)(F)F)cc3)cc2CC(=O)N([C@@H](C)CO)C[C@H]1C	-1.1	65.8*	1.0
Cc1ccc(S(=O)(=O)Nc2ccc3c(c2)C(=O)N([C@@H](C)CO)C[C@@H](C)[C@@H](CN(C)Cc2ccc(C(F)(F)F)cc2)O3)cc1	0.1	-7.2	.
C[C@H](CO)N1C[C@H](C)[C@H](CN(C)C)Oc2ncc(C#CCN(C)C)cc2C1=O	.	-14.8	.
C[C@H](CO)N1C[C@H](C)[C@@H](CN(C)Cc2ccc(Oc3ccccc3)cc2)Oc2c(NC(=O)C3CCCCC3)cccc2C1=O	.	75.0*	-61.7
Cc1ccc(S(=O)(=O)Nc2ccc3c(c2)C(=O)N([C@H](C)CO)C[C@@H](C)[C@@H](CN(C)Cc2ccc(C(F)(F)F)cc2)O3)cc1	.	59.6*	-27.0
CNC[C@H]1Oc2ccc(NC(=O)c3ccncc3)cc2CC(=O)N([C@@H](C)CO)C[C@H]1C	0.7	-12.2	0.4

Assay outcomes (PubChem)
